Where “and” joins values, the source holds several entries; their conditions need not be identical. Equal entries are not always repeated.
Legend:
[1] = The ratio of AzT-taxol/tubulin covalently bound after irradiation at initial ratio of 3.0
Outline: (§1)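 Tubulin (5 μM) with [3H]AzB-taxol at varied initial ratios, 20 min at 37 °C in Pipes/EGTA/MgSO4/DTT/GTP buffer pH 6.9, then irradiated 20 min at 300 nm. Centrifuged at 40000g, 10 min, 37 °C. Pellet washed repeatedly with 50% ethanol, dissolved in 0.1 M NaOH. Covalent mol/mol from radioactivity and protein.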

Tubulin (Bos taurus) [2] = assay: The incorporation of [3H]AzB-taxol into tubulin was evaluated after irradiation with 254 nM lamp
[3] = The ratio of […]/tubulin noncovalently bound […] at initial ratio of 4.0
Outline: (§2)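 Noncovalent binding without irradiation: 5 μM tubulin with varied [3H]AzB-taxol, 20 min at 37 °C. Centrifuged at 40000g; pellets washed with buffer, recentrifuged and dissolved in 0.1 M NaOH. Bound mol/mol from protein and radioactivity.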

[4] = The ratio of AzT-taxol/tubulin covalently bound after irradiation at initial ratio of 2.0; outline: as §1
[5] = test system: Tubulin alpha chain (Bos taurus); assay: The photoincorporation of [3H]AzB-taxol into alpha-subunit of tubulin was evaluated at initial ratio of 1.0
[6] = molecular target: Tubulin alpha chain (Sus scrofa) (UniProt P02550); assay: The photoincorporation of [3H]AzB-taxol into alpha-subunit of tubulin was evaluated at initial ratio of 0.5
Outline: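 Tubulin (5 μM) with [3H]AzB-taxol at the stated initial ratio, 20 min at 37 °C, then irradiated 20 min at 300 nm. Ethanol-washed precipitate run on SDS-PAGE (7.5% running gel, 3% stacking gel) and stained with Coomassie. α- and β-bands excised, dissolved in 30% H2O2 at 65 °C and counted; results are % of incorporation per subunit, n = 2–3 experiments.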

[7] = The ratio of […]/tubulin noncovalently bound […] at initial ratio of 1.0; outline: as §2
[8] = The ratio of AzT-taxol/tubulin covalently bound after irradiation at initial ratio of 0.5; outline: as §1
Tubulin (Bos taurus) [9] = assay: The photoincorporation of [3H]AzB-taxol into tubulin was evaluated from tubulin in 8M urea
[10] = The ratio of AzT-taxol/tubulin noncovalently bound […] at initial ratio of 2.0; outline: as §2
Tubulin (Bos taurus) [11] = assay: The incorporation of [3H]AzB-taxol into tubulin was evaluated after irradiation with 350 nM lamp
[12] = The ratio of AzT-taxol/tubulin covalently bound after irradiation at initial ratio of 1.0; outline: as §1
Tubulin (Bos taurus) [13] = assay: The inhibition of photoincorporation of AzB-taxol into tubulin was evaluated in the presence of 7.5 uM of taxol; Complete inhibition
Tubulin (Bos taurus) [14] = assay: The photoincorporation of [3H]AzB-taxol into tubulin was evaluated by incubation in dark
[15] = The ratio of AzT-taxol/tubulin noncovalently bound after irradiation at initial ratio of 0.5; settings: in the assay text read “before irradiation” for “after irradiation”; outline: as §2
[16] = molecular target: Tubulin beta chain (Sus scrofa) (UniProt P02554); assay: The photoincorporation of [3H]-AzB-taxol into beta-subunit of tubulin was evaluated at initial ratio of 1.0
Tubulin (Bos taurus) [17] = assay: The incorporation of [3H]AzB-taxol into tubulin was evaluated after irradiation with 300 nM lamp
Tubulin (Bos taurus) [18] = assay: The photoincorporation of [3H]AzB-taxol into tubulin was evaluated from polymerized tubulin
Tubulin (Bos taurus) [19] = assay: The photoincorporation of [3H]AzB-taxol into tubulin was evaluated from unpolymerized tubulin on ice
[20] = The ratio of AzT-taxol/tubulin covalently bound after irradiation at initial ratio of 4.0; outline: as §1
Tubulin (Bos taurus) [21] = assay: The photoincorporation of [3H]AzB-taxol into tubulin was evaluated by preirradiation of the compound
[22] = The ratio of AzT-taxol/tubulin noncovalently bound […] at initial ratio of 3.0; outline: as §2
[23] = molecular target: Tubulin beta chain (Sus scrofa) (UniProt P02554); assay: The photoincorporation of [3H]AzB-taxol into beta-subunit of tubulin was evaluated at initial ratio of 0.5

Tubulin beta chain (Sus scrofa), sequence (P02554 whole entry, looked up): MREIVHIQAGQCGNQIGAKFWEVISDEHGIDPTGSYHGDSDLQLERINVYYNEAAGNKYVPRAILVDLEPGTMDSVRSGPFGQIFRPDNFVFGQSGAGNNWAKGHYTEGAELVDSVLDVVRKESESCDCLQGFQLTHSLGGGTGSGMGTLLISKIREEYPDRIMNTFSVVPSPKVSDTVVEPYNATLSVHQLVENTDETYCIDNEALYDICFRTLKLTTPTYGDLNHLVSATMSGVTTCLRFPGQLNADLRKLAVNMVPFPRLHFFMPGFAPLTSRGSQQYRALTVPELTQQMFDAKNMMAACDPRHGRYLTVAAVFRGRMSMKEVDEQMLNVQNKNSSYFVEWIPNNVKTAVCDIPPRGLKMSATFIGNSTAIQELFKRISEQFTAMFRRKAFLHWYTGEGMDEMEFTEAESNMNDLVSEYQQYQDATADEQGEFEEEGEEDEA
Tubulin alpha chain (Sus scrofa), sequence (P02550 whole entry, looked up): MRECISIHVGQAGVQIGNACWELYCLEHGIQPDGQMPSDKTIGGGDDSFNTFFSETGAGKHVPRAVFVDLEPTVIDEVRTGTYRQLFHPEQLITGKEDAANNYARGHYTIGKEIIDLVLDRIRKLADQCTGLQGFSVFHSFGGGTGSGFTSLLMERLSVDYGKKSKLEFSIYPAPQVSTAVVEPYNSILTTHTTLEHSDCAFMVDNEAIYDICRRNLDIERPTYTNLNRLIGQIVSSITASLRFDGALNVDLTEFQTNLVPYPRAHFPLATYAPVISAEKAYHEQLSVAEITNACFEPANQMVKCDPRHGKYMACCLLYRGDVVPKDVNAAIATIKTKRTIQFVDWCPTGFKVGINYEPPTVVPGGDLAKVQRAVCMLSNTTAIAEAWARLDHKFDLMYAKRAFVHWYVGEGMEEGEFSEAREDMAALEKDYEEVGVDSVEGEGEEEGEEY

- Ratio [1]: 0.23
- Amount incorporated (M (M of tubulin)-1) (Tubulin (Bos taurus) [2]): 0.13
- Ratio [3]: 1.19
- Ratio [4]: 0.23
- Incorporated [5]: 14%
- Incorporated [6]: 20% and 19%
- Ratio [7]: 0.85
- Ratio [8]: 0.13
- Amount incorporated (M (M of tubulin)-1) (Tubulin (Bos taurus) [9]): 0.015
- Ratio [10]: 1.22
- Amount incorporated (M (M of tubulin)-1) (Tubulin (Bos taurus) [11]): 0.025
- Ratio [12]: 0.17
- Incorporated (Tubulin (Bos taurus) [13]): Complete inhibition
- Amount incorporated (M (M of tubulin)-1) (Tubulin (Bos taurus) [14]): 0.008
- Ratio [15]: 0.5
- Incorporated [16]: 86%
- Amount incorporated (M (M of tubulin)-1) (Tubulin (Bos taurus) [17]): 0.12
- Amount incorporated (M (M of tubulin)-1) (Tubulin (Bos taurus) [18]): 0.15
- Amount incorporated (M (M of tubulin)-1) (Tubulin (Bos taurus) [19]): 0.03
- Ratio [20]: 0.24
- Amount incorporated (M (M of tubulin)-1) (Tubulin (Bos taurus) [21]): 0.016
- Ratio [22]: 1.2
- Incorporated [23]: 80% and 81%
Structure (SMILES): CC(=O)O[C@H]1C(=O)[C@@]2(C)C([C@H](OC(=O)c3ccccc3)[C@]3(O)C[C@H](OC(=O)[C@H](O)C(NC(=O)c4ccc(N=[N+]=[N-])cc4)c4ccccc4)C(C)=C1C3(C)C)[C@]1(OC(C)=O)CO[C@@H]1C[C@@H]2O (stereo partly drawn)
